Legend:
Assay type in all cases: functional
Haemophilus influenzae = assay: Antimicrobial activity against beta-lactamase-producing Haemophilus influenzae clinical isolate after 18 to 22 hrs by broth microdilution method in presence of beta-lactamase inhibitor BLI-489
Summary of the method: (§1)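 Haemophilus isolates were tested in Haemophilus test medium by CLSI broth microdilution. Serial piperacillin dilutions carried BLI-489 fixed at 4 μg/ml. Inoculum was 10^5 CFU/ml, incubated 18 to 22 h at 35°C in ambient air. MIC was the lowest concentration completely inhibiting growth by eye.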

[1] = system: Haemophilus parainfluenzae; assay: Antimicrobial activity against Haemophilus parainfluenzae clinical isolate after 18 to 22 hrs by broth microdilution method in presence of beta-lactamase inhibitor BLI-489; summary of the method: as §1
Moraxella catarrhalis = assay: Antimicrobial activity against Moraxella catarrhalis clinical isolate after 18 to 22 hrs by broth microdilution method in presence of beta-lactamase inhibitor Tazobactam
Summary of the method: (§2)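 Piperacillin-tazobactam was tested by CLSI broth microdilution in Mueller-Hinton II broth against clinical isolates. Inoculum was 10^5 CFU/ml, with 18 to 22 h incubation at 35°C in ambient air. MIC was read as the lowest concentration completely inhibiting visible growth.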

[2] = system: Staphylococcus haemolyticus; assay: Antimicrobial activity against Staphylococcus haemolyticus clinical isolate after 18 to 22 hrs by broth microdilution method in presence of beta-lactamase inhibitor BLI-489
Summary of the method: (§3)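 CLSI broth microdilution in Mueller-Hinton II broth. Serial dilutions of piperacillin were tested with BLI-489 held at a constant 4 μg/ml. Inoculum was 10^5 CFU/ml. Plates were incubated 18 to 22 h at 35°C in ambient air. MIC was the lowest concentration giving complete growth inhibition by unaided eye.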

Enterococcus faecalis [3] = assay: Antimicrobial activity against Enterococcus faecalis clinical isolate after 18 to 22 hrs by broth microdilution method in presence of beta-lactamase inhibitor BLI-489
Summary of the method: (§4)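 CLSI broth microdilution in Mueller-Hinton II broth. Piperacillin serial dilutions were combined with BLI-489 held constant at 4 μg/ml. Inoculum was 10^5 CFU/ml. Plates were incubated 18 to 22 h at 35°C in ambient air. MIC was the lowest concentration completely inhibiting growth seen by the unaided eye. Piperacillin-tazobactam interpretive criteria were applied.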

Enterococcus faecalis [4] = assay: Antimicrobial activity against vancomycin-resistant Enterococcus faecalis clinical isolate after 18 to 22 hrs by broth microdilution method in presence of beta-lactamase inhibitor Tazobactam
Summary of the method: (§5)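 CLSI broth microdilution in Mueller-Hinton II broth. Antibiotic in serial dilution with the β-lactamase inhibitor held at a constant 4 μg/ml. Inoculum 10^5 CFU/ml. Incubated 18 to 22 h at 35°C in ambient air.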

Enterococcus faecium = assay: Antimicrobial activity against vancomycin-resistant Enterococcus faecium clinical isolate after 18 to 22 hrs by broth microdilution method in presence of beta-lactamase inhibitor BLI-489; summary of the method: as §5
Streptococcus pneumoniae = assay: Antimicrobial activity against penicillin-susceptible Streptococcus pneumoniae clinical isolate after 18 to 22 hrs by broth microdilution method in presence of beta-lactamase inhibitor BLI-489
Summary of the method: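 Streptococci were tested by CLSI broth microdilution in Mueller-Hinton II broth plus 5% lysed horse blood. Piperacillin was serially diluted with BLI-489 fixed at a constant 4 μg/ml. Inoculum was 10^5 CFU/ml, with 18 to 22 h at 35°C in ambient air. MIC was the lowest concentration completely inhibiting growth by eye.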

Bacteroides fragilis = assay: Antimicrobial activity against Bacteroides fragilis clinical isolate after 18 to 22 hrs by broth microdilution method in presence of beta-lactamase inhibitor Tazobactam
Clostridium perfringens = assay: Antimicrobial activity against Clostridium perfringens clinical isolate after 18 to 22 hrs by broth microdilution method in presence of beta-lactamase inhibitor Tazobactam
Enterococcus gallinarum = assay: Antimicrobial activity against Enterococcus gallinarum clinical isolate after 18 to 22 hrs by broth microdilution method in presence of beta-lactamase inhibitor BLI-489; summary of the method: as §3
Enterobacter cloacae = assay: Antimicrobial activity against Enterobacter cloacae clinical isolate after 18 to 22 hrs by broth microdilution method in presence of beta-lactamase inhibitor Tazobactam
Summary of the method: (§6)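 Piperacillin-tazobactam was tested on recent clinical isolates by CLSI broth microdilution in Mueller-Hinton II broth, with tazobactam at constant 4 μg/ml. Wells held 10^5 CFU/ml and were incubated 18 to 22 h at 35°C in ambient air. MIC was the lowest concentration with no growth visible to the unaided eye.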

Klebsiella aerogenes = assay: Antimicrobial activity against AmpC beta-lactamase-producing Enterobacter aerogenes clinical isolate after 18 to 22 hrs by broth microdilution method in presence of beta-lactamase inhibitor Tazobactam; summary of the method: as §6
Citrobacter koseri = assay: Antimicrobial activity against Citrobacter koseri clinical isolate after 18 to 22 hrs by broth microdilution method in presence of beta-lactamase inhibitor Tazobactam; summary of the method: as §6
Citrobacter freundii = assay: Antimicrobial activity against AmpC beta-lactamase-producing Citrobacter freundii clinical isolate after 18 to 22 hrs by broth microdilution method in presence of beta-lactamase inhibitor BLI-489; summary of the method: as §4
Klebsiella pneumoniae = assay: Antimicrobial activity against class A extended spectrum beta-lactamase- producing Klebsiella pneumoniae clinical isolate after 18 to 22 hrs by broth microdilution method in presence of beta-lactamase inhibitor Tazobactam
Summary of the method: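 CLSI broth microdilution of piperacillin-tazobactam in Mueller-Hinton II broth with serial dilutions. Inoculum was 10^5 CFU/ml. Incubation was 18 to 22 h at 35°C in ambient air. MIC was read as the lowest concentration giving complete inhibition of growth visible to the unaided eye.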

Klebsiella oxytoca = assay: Antimicrobial activity against Klebsiella oxytoca clinical isolate after 18 to 22 hrs by broth microdilution method in presence of beta-lactamase inhibitor Tazobactam; summary of the method: as §2
Serratia marcescens = assay: Antimicrobial activity against Serratia marcescens clinical isolate after 18 to 22 hrs by broth microdilution method in presence of beta-lactamase inhibitor Tazobactam; summary of the method: as §2
Acinetobacter junii = assay: Antimicrobial activity against Acinetobacter junii clinical isolate after 18 to 22 hrs by broth microdilution method in presence of beta-lactamase inhibitor BLI-489; summary of the method: as §4
Acinetobacter lwoffii = assay: Antimicrobial activity against Acinetobacter lwoffii clinical isolate after 18 to 22 hrs by broth microdilution method in presence of beta-lactamase inhibitor Tazobactam; summary of the method: as §6

**Q.** How did the MIC (Haemophilus influenzae) turn out when `CCN1CCN(C(=O)N[C@@H](C(=O)N[C@@H]2C(=O)N3[C@@H]2SC(C)(C)[C@@H]3C(=O)O)c2ccccc2)C(=O)C1=O` [PIPERACILLIN] was run?
**A.** The MIC was ≤ 0.004 µg/mL.

**Q.** And the MIC50 (Haemophilus influenzae)?
**A.** The MIC50 was ≤ 0.004 µg/mL.

**Q.** And the MIC90 (Haemophilus influenzae)?
**A.** The MIC90 was ≤ 0.004 µg/mL.

**Q.** And the MIC [1]?
**A.** Its MIC is ≤ 0.004 µg/mL.

**Q.** What about the MIC50 [1] of the same compound?
**A.** The MIC50 was ≤ 0.004 µg/mL.

**Q.** What about the MIC90 [1] of the same compound?
**A.** Its MIC90 is ≤ 0.004 µg/mL.

**Q.** And the MIC (Moraxella catarrhalis)?
**A.** Its MIC is ≤ 0.004 µg/mL.

**Q.** And the MIC50 (Moraxella catarrhalis)?
**A.** Its MIC50 is ≤ 0.004 µg/mL.

**Q.** And the MIC90 (Moraxella catarrhalis)?
**A.** Its MIC90 is 0.008 µg/mL.

**Q.** What about the MIC50 [2] of the same compound?
**A.** Its MIC50 is 32 µg/mL.

**Q.** And the MIC90 [2]?
**A.** Its MIC90 is > 128 µg/mL.

**Q.** And the MIC50 (Enterococcus faecalis [3])?
**A.** Its MIC50 is 2 µg/mL.

**Q.** What about the MIC90 (Enterococcus faecalis [3]) of the same compound?
**A.** Its MIC90 is 4 µg/mL.

**Q.** And the MIC50 (Enterococcus faecalis [4])?
**A.** Its MIC50 is 2 µg/mL.

**Q.** What about the MIC90 (Enterococcus faecalis [4]) of the same compound?
**A.** Its MIC90 is > 128 µg/mL.

**Q.** And the MIC50 (Enterococcus faecium)?
**A.** Its MIC50 is > 128 µg/mL.

**Q.** And the MIC (Streptococcus pneumoniae)?
**A.** Its MIC is ≤ 0.004 µg/mL.

**Q.** What about the MIC50 (Streptococcus pneumoniae) of the same compound?
**A.** Its MIC50 is ≤ 0.004 µg/mL.

**Q.** What about the MIC90 (Streptococcus pneumoniae) of the same compound?
**A.** The MIC90 was ≤ 0.004 µg/mL.

**Q.** And the MIC50 (Bacteroides fragilis)?
**A.** Its MIC50 is 0.06 µg/mL.

**Q.** And the MIC90 (Bacteroides fragilis)?
**A.** Its MIC90 is 0.25 µg/mL.

**Q.** And the MIC (Clostridium perfringens)?
**A.** The MIC was ≤ 0.015 µg/mL.

**Q.** What about the MIC50 (Clostridium perfringens) of the same compound?
**A.** The MIC50 was ≤ 0.015 µg/mL.

**Q.** What about the MIC90 (Clostridium perfringens) of the same compound?
**A.** Its MIC90 is 0.03 µg/mL.

**Q.** What about the MIC50 (Enterococcus gallinarum) of the same compound?
**A.** Its MIC50 is 2 µg/mL.

**Q.** What about the MIC90 (Enterococcus gallinarum) of the same compound?
**A.** The MIC90 was 8 µg/mL.

**Q.** What about the MIC50 (Enterobacter cloacae) of the same compound?
**A.** The MIC50 was 2 µg/mL.

**Q.** What about the MIC90 (Enterobacter cloacae) of the same compound?
**A.** Its MIC90 is > 128 µg/mL.

**Q.** What about the MIC (Klebsiella aerogenes) of the same compound?
**A.** Its MIC is > 8 µg/mL.

**Q.** What about the MIC50 (Klebsiella aerogenes) of the same compound?
**A.** The MIC50 was 4 µg/mL.

**Q.** What about the MIC90 (Klebsiella aerogenes) of the same compound?
**A.** Its MIC90 is 16 µg/mL.

**Q.** And the MIC50 (Citrobacter koseri)?
**A.** Its MIC50 is 2 µg/mL.

**Q.** What about the MIC90 (Citrobacter koseri) of the same compound?
**A.** The MIC90 was 16 µg/mL.

**Q.** And the MIC50 (Citrobacter freundii)?
**A.** Its MIC50 is 4 µg/mL.

**Q.** And the MIC90 (Citrobacter freundii)?
**A.** Its MIC90 is 64 µg/mL.

**Q.** What about the MIC50 (Klebsiella pneumoniae) of the same compound?
**A.** Its MIC50 is 32 µg/mL.

**Q.** What about the MIC90 (Klebsiella pneumoniae) of the same compound?
**A.** The MIC90 was > 128 µg/mL.

**Q.** What about the MIC50 (Klebsiella oxytoca) of the same compound?
**A.** The MIC50 was 2 µg/mL.

**Q.** And the MIC90 (Klebsiella oxytoca)?
**A.** The MIC90 was 8 µg/mL.

**Q.** And the MIC50 (Serratia marcescens)?
**A.** Its MIC50 is 2 µg/mL.

**Q.** And the MIC90 (Serratia marcescens)?
**A.** The MIC90 was 64 µg/mL.

**Q.** And the MIC50 (Acinetobacter junii)?
**A.** The MIC50 was 4 µg/mL.

**Q.** And the MIC90 (Acinetobacter junii)?
**A.** The MIC90 was 16 µg/mL.

**Q.** What about the MIC50 (Acinetobacter lwoffii) of the same compound?
**A.** The MIC50 was ≤ 0.12 µg/mL.

**Q.** What about the MIC90 (Acinetobacter lwoffii) of the same compound?
**A.** Its MIC90 is 32 µg/mL.

Source: ChEMBL document CHEMBL1629583, “Establishment of in vitro susceptibility testing methodologies and comparative activities of piperacillin in combination with the penem {beta}-lactamase inhibitor BLI-489” (2009)
